Source: paper PMC3447631 (Chemistry & biology, 2012)
≈ marks a conversion by molar mass, not a printed value. Entries after “also recorded” stand apart in the source; their conditions may differ.

Columns and labels:
[1] = In vivo PK studies in mice; conditions: mouse, plasma
Hep3B cells = experiment: Hep3B-Luc orthotopic xenograft in liver of nude mice; type: in vivo; conditions: 30 mg/kg IP daily or every other day
Method in brief: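 Orthotopic model: luciferase-expressing Hep3B cells were injected into the liver parenchyma of nude mice. Once tumour was established (luciferase counts doubled on 3 consecutive bioluminescent reads), mice received test compound 30 mg/kg IP daily or every other day as tolerated, or DMSO vehicle. Tumour and normal liver were harvested after 20–57 days for Oil Red O, cleaved caspase-3 immunostaining and TUNEL.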

[2] = Tolerability and VetScan liver panel blood chemistry in mice; type: in vivo
Method in brief: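 NONcNZO10/LtJ or ICR mice received vehicle (DMSO) or test compound IP once daily for 5 days. Normal-mouse groups were DMSO, 30 mg/kg/day and 10 mg/kg/day (n=4 each). Blood was drawn before sacrifice and run on a VetScan analyzer for ALP, ALT, GGT (IU/L), bile acids (μmol/L), total bilirubin, BUN, cholesterol (mg/dL) and albumin (g/dL).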

PPARγ = type: cell-based; conditions: PPRE-Luc, HeLa
Method in brief: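 HeLa cells were co-transfected with a PPRE-Luc reporter, with or without a PPARγ expression vector, then treated with test compound. Read-out was luciferase activity; mean ± SE, n=3.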

Hep3B-Luc cells = experiment: Hep3B-Luc cytotoxicity; type: cell-based, human
Method in brief: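 Hep3B cells engineered to express luciferase from a CMV promoter, tested alongside primary hepatocytes. Viability was read as bioluminescence at 24, 48 and 72 hours after treatment. Cell division was followed by BrdU uptake, with Oil Red O fat staining.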

Solubility = type: physicochemical
HNF4α protein = HNF4α protein and Ki67 in mouse tissues after IP injection; type: in vivo; conditions: mice
L-type calcium channel = experiment: Ricerca hit profiling panel: L-type calcium channel; type: binding; conditions: Ricerca panel of 41 receptors/enzymes
[3] = Hepatic microsomal stability; type: in vitro ADME
CYP (2C19) = CYP (2C19) (Homo sapiens, UniProt P33261); experiment: Ricerca hit profiling panel: CYP 2C19; type: biochemical; conditions: Ricerca panel of 41 receptors/enzymes
HNF4α DNA binding = target: T1, HNF4α DNA binding (Homo sapiens, UniProt P41235); experiment: HNF4α DNA binding, HNF TransAM ELISA on HepG2 nuclear extracts; type: cell-based; conditions: HepG2 incubated overnight with compound
T1 sequence (P41235 1-474): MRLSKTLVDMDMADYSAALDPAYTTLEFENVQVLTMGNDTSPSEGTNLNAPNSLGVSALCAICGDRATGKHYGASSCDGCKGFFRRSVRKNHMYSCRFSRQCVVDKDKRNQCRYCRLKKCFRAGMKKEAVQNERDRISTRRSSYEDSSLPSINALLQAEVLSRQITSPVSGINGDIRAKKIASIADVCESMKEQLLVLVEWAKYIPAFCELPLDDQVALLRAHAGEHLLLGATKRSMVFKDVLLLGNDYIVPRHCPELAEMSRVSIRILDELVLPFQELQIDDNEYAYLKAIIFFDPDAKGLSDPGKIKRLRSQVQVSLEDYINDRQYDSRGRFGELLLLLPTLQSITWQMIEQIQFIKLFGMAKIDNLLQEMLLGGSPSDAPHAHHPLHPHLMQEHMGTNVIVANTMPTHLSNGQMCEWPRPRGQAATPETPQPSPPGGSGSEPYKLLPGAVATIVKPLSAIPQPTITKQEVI
Method in brief: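 HepG2 cells were incubated overnight with test compound. Nuclear protein extracts (5μg) were added to wells bearing an oligonucleotide with an HNF4α binding site. Bound HNF4α was detected with an anti-HNF4α antibody (ELISA). Mean ± SD, n=3 biological replicates; Student's t-test.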

[4] = tested on: primary murine hepatocytes; experiment: Primary murine hepatocytes in vitro; type: cell-based
Method in brief: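 Primary murine hepatocytes were exposed to DMSO or test compound (5μM) for 3 days, then fixed and stained with Oil Red O.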

[5] = tested on: endogenous insulin promoter; experiment: Endogenous insulin mRNA; type: cell-based, human
Method in brief: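 Q-PCR of endogenous insulin mRNA in T6PNE cells after 48 h exposure to test compound across a concentration series. For fatty acids, cells got 1μM tamoxifen plus fatty acid or DMSO vehicle for 48 hours before RNA harvest. Insulin mRNA was normalized to GAPDH or 18S rRNA; mean ± SE, n=3.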

p57Kip2 expression = experiment: Kip2 mRNA in T6PNE cells; type: cell-based, human
Method in brief: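 Kip2 mRNA in T6PNE cells measured by Q-PCR, normalized to 18s rRNA. Treated and DMSO vehicle cells were compared by Student's t-test.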

liver = experiment: Hepatic steatosis in mice; type: in vivo; conditions: 10 and 30 mg/kg IP, dose-dependent
T6PNE cells = experiment: Acylcarnitine analysis by GC/MS of T6PNE cell extracts; type: cell-based, human
HNF4α gene expression [6] = experiment: HNF4α mRNA expression in MIN6 cells; type: cell-based, murine; conditions: 5 hours
HNF4α gene expression [7] = experiment: HNF4α mRNA expression in HepG2 cells; type: cell-based; conditions: 48 hours
Method in brief: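 HNF4α mRNA in treated HepG2 cells measured by Q-PCR and normalized to 18S rRNA. Differences in expression assessed by Student's t-test.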

[8] = tested on: HNF4α-responsive OTC promoter; experiment: OTC promoter-luciferase reporter co-transfected with full length human HNF4α; type: cell-based; conditions: 1μM, 48 hours
tumor cell lines = experiment: Toxicity to tumor cell lines versus cultured primary cells in vitro; type: cell-based
[9] = tested on: panel of 60 human tumor cell lines; experiment: NCI DTP panel of 60 human tumor cell lines; type: cell-based; conditions: NCI/NIH DTP screen
HNF4α = target: T2, HNF4α (Homo sapiens, UniProt P41235); experiment: DARTS assay in HepG2 cells; type: binding; conditions: HepG2, 20μM, 24hr, subtilisin
T2 sequence (P41235 1-474): T1 sequence (P41235 1-474)
Method in brief: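 DARTS: HepG2 cells were treated with DMSO or test compound at 20μM for 24hr. Read-out is the ligand-induced change in HNF4α sensitivity to proteolysis.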

Plasma protein binding = type: in vitro ADME; conditions: after 4 h
[10] = tested on: modified estrogen receptor (E47MER); experiment: Counterscreen: prevention of E47MER translocation; type: cell-based
PPARδ = PPARδ (Homo sapiens, UniProt Q03181); experiment: PPRE-luciferase reporter assay with PPARδ co-transfection; type: cell-based
Plasma stability = type: in vitro ADME; conditions: after 3 h
full-length HNF4α = full-length HNF4α (Rattus norvegicus, UniProt P22449); experiment: Direct binding by quenching of HNF4α aromatic amino acid fluorescence; conditions: Hill equation analysis
PPARα = PPARα (Homo sapiens, UniProt Q07869); experiment: PPRE-luciferase reporter assay with PPARα co-transfection; type: cell-based
HNF4α gene expression [11] = experiment: HNF4α mRNA expression in T6PNE cells; type: cell-based, human; conditions: 48 hours
[12] = tested on: E47 and PDX-1 binding to the human insulin promoter; experiment: ChIP of E47 and PDX-1 on the human insulin promoter in T6PNE cells; type: cell-based; conditions: 5μM, 48 hours
Method in brief: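 T6PNE cells were given 1μM tamoxifen plus DMSO or 5μM test compound for 48 hours. ChIP used anti-E47 and anti-PDX-1 antibodies, followed by Q-PCR with primers for the E-box and A-box elements of the insulin promoter. Treated and vehicle binding were compared by Student's t-test.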

Chain of PPARα (Q07869 whole entry, species assumed): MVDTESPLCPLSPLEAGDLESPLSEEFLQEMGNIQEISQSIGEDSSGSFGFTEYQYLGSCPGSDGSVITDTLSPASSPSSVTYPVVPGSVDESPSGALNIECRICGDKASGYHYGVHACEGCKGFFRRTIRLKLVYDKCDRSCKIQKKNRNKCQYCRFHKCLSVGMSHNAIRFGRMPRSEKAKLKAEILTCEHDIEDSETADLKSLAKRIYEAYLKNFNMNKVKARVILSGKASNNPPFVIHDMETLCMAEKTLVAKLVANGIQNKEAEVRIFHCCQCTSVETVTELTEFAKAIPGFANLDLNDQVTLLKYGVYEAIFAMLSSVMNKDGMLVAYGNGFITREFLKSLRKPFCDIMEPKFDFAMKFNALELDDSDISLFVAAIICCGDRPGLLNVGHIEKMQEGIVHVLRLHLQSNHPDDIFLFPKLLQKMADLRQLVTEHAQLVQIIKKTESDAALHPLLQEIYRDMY
Chain of PPARδ (Q03181 whole entry, species assumed): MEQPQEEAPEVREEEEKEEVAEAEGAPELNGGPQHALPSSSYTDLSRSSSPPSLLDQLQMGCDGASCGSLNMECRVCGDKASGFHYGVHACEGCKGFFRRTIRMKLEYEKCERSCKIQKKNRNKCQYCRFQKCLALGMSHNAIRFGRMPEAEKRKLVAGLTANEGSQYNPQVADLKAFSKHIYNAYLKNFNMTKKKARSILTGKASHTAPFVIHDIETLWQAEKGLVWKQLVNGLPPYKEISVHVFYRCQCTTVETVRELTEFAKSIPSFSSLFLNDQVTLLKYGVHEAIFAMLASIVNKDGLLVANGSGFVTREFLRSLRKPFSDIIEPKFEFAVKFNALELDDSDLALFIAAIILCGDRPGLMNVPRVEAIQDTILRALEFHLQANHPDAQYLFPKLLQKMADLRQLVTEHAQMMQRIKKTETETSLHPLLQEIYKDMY
Chain of CYP (2C19) (P33261 whole entry): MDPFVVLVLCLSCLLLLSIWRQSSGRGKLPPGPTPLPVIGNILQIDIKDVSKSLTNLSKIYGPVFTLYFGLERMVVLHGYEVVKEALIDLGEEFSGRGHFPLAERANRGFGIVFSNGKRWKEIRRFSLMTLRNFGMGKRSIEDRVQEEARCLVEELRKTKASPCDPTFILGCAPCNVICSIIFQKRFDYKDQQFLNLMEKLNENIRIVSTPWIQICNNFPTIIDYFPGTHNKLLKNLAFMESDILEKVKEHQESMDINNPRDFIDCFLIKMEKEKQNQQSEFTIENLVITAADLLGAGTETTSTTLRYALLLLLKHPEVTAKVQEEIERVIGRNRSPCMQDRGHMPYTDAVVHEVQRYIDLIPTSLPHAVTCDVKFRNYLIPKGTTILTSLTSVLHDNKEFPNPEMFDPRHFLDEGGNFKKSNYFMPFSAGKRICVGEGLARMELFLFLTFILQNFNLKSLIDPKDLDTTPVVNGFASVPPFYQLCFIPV
Chain of full-length HNF4α (P22449 whole entry): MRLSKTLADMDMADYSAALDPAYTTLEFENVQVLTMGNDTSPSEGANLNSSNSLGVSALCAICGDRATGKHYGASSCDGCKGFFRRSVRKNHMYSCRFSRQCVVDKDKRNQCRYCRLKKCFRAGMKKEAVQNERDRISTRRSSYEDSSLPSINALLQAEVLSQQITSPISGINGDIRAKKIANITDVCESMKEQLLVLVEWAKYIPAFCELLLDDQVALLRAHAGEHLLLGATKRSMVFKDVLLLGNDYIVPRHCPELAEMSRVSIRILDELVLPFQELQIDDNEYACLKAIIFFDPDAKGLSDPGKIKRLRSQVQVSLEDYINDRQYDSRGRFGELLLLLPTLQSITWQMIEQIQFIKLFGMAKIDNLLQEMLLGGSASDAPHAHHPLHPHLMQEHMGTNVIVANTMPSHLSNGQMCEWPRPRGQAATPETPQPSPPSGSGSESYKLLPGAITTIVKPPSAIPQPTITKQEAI

SMILES: Cc1ccc([N+](=O)[O-])cc1S(=O)(=O)n1c(C)nc2ccccc21 [BI6015, 2-Methyl-1-(2-methyl-5-nitrophenylsulfonyl)-1H-benzo[d]imidazole]
- AUC ([1]; ip, 30 mg/kg): 26.7 ng·h/mL
- half-life ([1]; other: oral gavage or intraperitoneal (IP) injection): ~1.5 h
- apoptosis (TUNEL, cleaved caspase-3) in the normal liver (Hep3B cells): but not in the normal liver
- apoptosis (TUNEL, cleaved caspase-3) within the tumor (Hep3B cells): high levels of apoptotic cells
- tumor luciferase counts (Hep3B cells): some treated animals exhibited decreased luciferase counts, this did not occur in all animals
- Oil Red O staining in normal liver and tumor (Hep3B cells; 20–57 days): marked induction
- tolerability ([2]; IP once per day for 5 days, 30 mg/kg): well tolerated
- blood chemistries, including ALT ([2]; VetScan Liver Panel): unaffected
- activity as PPARγ agonist (PPARγ): lacked activity as a PPARγ agonist; also recorded: not to be a PPARγ agonist
- BrdU incorporation in Hep3B-Luc cells (Hep3B-Luc cells; after 48 hours of treatment): decreased
- toxicity to Hep3B cells (Hep3B-Luc cells; bioluminescence, 24, 48 and 72 hours): markedly toxic
- solubility (Solubility; limits deliverable dose in vivo): limited solubility
- HNF4α expression in the intestine or kidney (HNF4α protein; IP): does not change
- HNF4α protein in the liver (HNF4α protein; IP): loss of HNF4α protein
- number of cells expressing Ki67 in liver, intestine or kidney (HNF4α protein; versus vehicle): no difference
- cross reactivity with L-type calcium channel (L-type calcium channel): significant cross reactivity
- hepatic microsomal stability, compound remained ([3]; 60-minute incubation in vitro): 22%
- cross reactivity with CYP 2C19 (CYP (2C19)): significant cross reactivity
- effect on HNF4α DNA binding (HNF4α DNA binding): potently repressed
- toxicity in primary hepatocytes in vitro [4]: Toxicity was not observed
- steatosis in primary mouse hepatocytes in vitro ([4]; 5μM, 3 days, Oil Red O): induced steatosis
- effect on endogenous insulin expression / insulin promoter activity ([5]; T6PNE cells): potently inhibited
- reduction of endogenous insulin gene expression ([5]; T6PNE cells): 50 fold
- effect on Kip2 expression (p57Kip2 expression): reduced
- hepatic steatosis in vivo (liver): marked fat accumulation (steatosis)
- acetylcarnitine (T6PNE cells): concurrent increase
- longer chain acylcarnitines (C18, C18:1, C16, C14) (T6PNE cells): decreased levels
- effect on HNF4α expression in MIN6 (HNF4α gene expression [6]): strongly repressed
- effect on HNF4α expression in HepG2 (HNF4α gene expression [7]): strongly repressed
- OTC promoter-driven luciferase expression in CV-1 cells [8]: inhibited
- OTC promoter-driven luciferase expression in HepG2 cells [8]: inhibited
- toxicity to tumor cell lines in vitro (tumor cell lines): toxic
- effect on panel of 60 human tumor cell lines [9]: Slowed growth and/or toxicity
- effect on HNF4α protease sensitivity (DARTS) (HNF4α): induced altered HNF4α protease sensitivity

SMILES: Cc1nc2ccccc2n1S(=O)(=O)c1cc([N+](=O)[O-])ccc1Cl [BIM5078, 1-(2′-chloro-5′-nitrobenzenesulfonyl)-2-methylbenzimidazole]
- binding to plasma proteins, bound (Plasma protein binding): 98%
- PPRE activation enhanced by co-transfection with PPARγ expression vector (PPARγ): ~4 fold
- activity as PPARγ agonist (PPARγ): had activity as PPARγ agonists
- PPRE activation (PPARγ; without PPARγ expression vector): 2 fold
- solubility at 18 h (Solubility): 0.17 µg/mL (≈ 0.483 µM)
- estrogenic antagonism / tamoxifen-like activity (E47MER translocation) [10]: passed the counterscreen
- microsomal stability, remaining ([3]; after 1.25 h): 32%
- effect on HNF4α DNA binding (HNF4α DNA binding): active but less potent
- luciferase activity with PPARδ co-transfected (PPARδ): no change in luciferase activity
- plasma stability, remaining (Plasma stability): 8%
- Hill coefficient of binding (full-length HNF4α): 0.9 ± 0.3
- IC50 ([5]; Homo sapiens, 48 h, read-out: IC50, inhibition of endogenous insulin expression): 930 nM
- effect on endogenous insulin expression / insulin promoter activity ([5]; T6PNE cells): had activity
- luciferase activity with PPARα co-transfected (PPARα): no change in luciferase activity
- effect on Kip2 expression (p57Kip2 expression): potently decreased
- effect on HNF4α expression in MIN6 (HNF4α gene expression [6]): potently repressed
- effect on HNF4α expression in HepG2 (HNF4α gene expression [7]): potently repressed
- effect on HNF4α expression in T6PNE (HNF4α gene expression [11]): potently repressed
- toxicity to tumor cell lines in vitro (tumor cell lines): toxic
- effect on HNF4α protease sensitivity (DARTS) (HNF4α): induced altered HNF4α protease sensitivity
- association of E47 with the distal (E2) E-box of the insulin promoter [12]: significantly decreased
- association of PDX-1 at A-boxes (A1, A3, A5) of the insulin promoter [12]: significantly decreased
